# Measurements reported in ChEMBL document CHEMBL5724801, “EUbOPEN Chemogenomics Library - Multiplex” (2024).
# “And” between values parts separate entries of the source, which are not always exact repeats. Equal values may be shown once.
# Test system: HEK-293T
# Experiment: Multiplex assay against HEK293T
# Type: toxicity, cell-based
# Settings: human
# How it was run: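 Tubulin, mitochondrial-mass and membrane-permeability phenotypes are per cents of healthy-nucleus cells. Cells were gated by CellPathfinder machine learning into Hoechst high-intensity objects or normal cells, normal cells into healthy, pyknosed or fragmented nuclei, and pyknosed cells into mitotic or apoptotic. Before that, live cells stained at seeding with Hoechst33342, BioTracker Green Microtubule Cytoskeleton Dye, MitoTracker Red and Annexin V Alexa Fluor 680 were imaged on a CQ1 microscope at 37°C and 5% CO2 after compound addition.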
# [1] = 12 h, 1 µM, compound concentration 1 uM
# [2] = 12 h, 10 µM, compound concentration 10 uM
# [3] = 24 h, 1 µM, compound concentration 1 uM
# [4] = 24 h, 10 µM, compound concentration 10 uM
# [5] = 48 h, 1 µM, compound concentration 1 uM
# [6] = 48 h, 10 µM, compound concentration 10 uM
smiles,measurement,setting,value
O=C(O)C(F)(F)F.O=C1NC(=O)/C(=C/c2c[nH]c(=O)c(-c3ccc(N4CCNCC4)nc3)c2)S1,Population Apoptotic (%),[1],11.41% and 11.65%
same,Population Fragmented Nuclei (%),[1],1.85% and 6.98%
same,Population Hoechst High Intensity Objects (%),[1],0%
same,Population Mitotic Cells (%),[1],88.59% and 88.35%
same,Population Normal (%),[1],100%
same,Population Pyknosed Nuclei (%),[1],39.31% and 79.84%
same,Total Cell Count,[1],379 and 129
same,Population Apoptotic (%),[2],6.85% and 12.69%
same,Population Fragmented Nuclei (%),[2],2.2% and 4.57%
same,Population Healthy Nuclei (%),[2],57.69% and 27.41%
same,Population Hoechst High Intensity Objects (%),[2],0.27% and 0%
same,Population Membrane Permeable-Phenotype (%),[2],0.95% and 0%
same,Population Mitotic Cells (%),[2],93.15% and 87.31%
same,Population Normal (%),[2],99.73% and 100%
same,Population Pyknosed Nuclei (%),[2],40.11% and 68.02%
same,Total Cell Count,[2],365 and 197
same,Population Apoptotic (%),[3],17.05% and 22.22%
same,Population Fragmented Nuclei (%),[3],1.89% and 2.88%
same,Population Healthy Nuclei (%),[3],75.95% and 25.9%
same,Population Hoechst High Intensity Objects (%),[3],0.17% and 0%
same,Population Membrane Permeable-Phenotype (%),[3],1.13% and 0%
same,Population Mitochondria Different-Phenotype (%),[3],18.1% and 11.11%
same,Population Mitotic Cells (%),[3],82.95% and 77.78%
same,Population Normal (%),[3],99.83% and 100%
same,Population Apoptotic (%),[4],8.74% and 7.63%
same,Population Fragmented Nuclei (%),[4],1.47% and 3.95%
same,Population Healthy Nuclei (%),[4],81.67% and 49.41%
same,Population Hoechst High Intensity Objects (%),[4],0.16% and 0.39%
same,Population Membrane Permeable-Phenotype (%),[4],1% and 0.8%
same,Population Mitochondria Different-Phenotype (%),[4],11.22% and 10.4%
same,Population Mitotic Cells (%),[4],91.26% and 92.37%
same,Population Normal (%),[4],99.84% and 99.61%
same,Population Pyknosed Nuclei (%),[4],16.86% and 46.64%
same,Population Tubulin-Different-Phenotype (%),[4],10.02% and 1.6%
same,Total Cell Count,[4],612 and 254
same,Population Apoptotic (%),[5],6.45% and 15.87%
same,Population Fragmented Nuclei (%),[5],2.67% and 3.98%
same,Population Healthy Nuclei (%),[5],86.14% and 60.23%
same,Population Hoechst High Intensity Objects (%),[5],0.07% and 0%
same,Population Membrane Permeable-Phenotype (%),[5],4.02% and 0.94%
same,Population Mitochondria Different-Phenotype (%),[5],12.07% and 19.81%
same,Population Mitotic Cells (%),[5],93.55% and 84.13%
same,Population Normal (%),[5],99.93% and 100%
same,Population Apoptotic (%),[6],7.41% and 20.63%
same,Population Fragmented Nuclei (%),[6],4.01% and 2.52%
same,Population Healthy Nuclei (%),[6],88.47% and 81.61%
same,Population Hoechst High Intensity Objects (%),[6],0% and 0.5%
same,Population Membrane Permeable-Phenotype (%),[6],6.36% and 2.78%
same,Population Mitochondria Different-Phenotype (%),[6],6.55% and 12.04%
same,Population Mitotic Cells (%),[6],92.59% and 79.37%
same,Population Normal (%),[6],100% and 99.5%
same,Population Pyknosed Nuclei (%),[6],7.52% and 15.87%
O=C1NC(NC23CC4CC(CC(C4)C2)C3)=N/C1=C\c1ccc2ncsc2c1,Population Apoptotic (%),[1],29.13% and 49.03%
same,Population Fragmented Nuclei (%),[1],8.91% and 6.01%
same,Population Hoechst High Intensity Objects (%),[1],6.05% and 0.54%
same,Population Membrane Permeable-Phenotype (%),[1],1.75% and 0%
same,Population Mitochondria Different-Phenotype (%),[1],15.79% and 5.88%
same,Population Mitotic Cells (%),[1],70.87% and 50.97%
same,Population Normal (%),[1],93.95% and 99.46%
same,Population Pyknosed Nuclei (%),[1],62.87% and 84.7%
same,Population Tubulin-Different-Phenotype (%),[1],17.54% and 23.53%
same,Total Cell Count,[1],215 and 184
same,Population Apoptotic (%),[2],29.21% and 56.72%
same,Population Fragmented Nuclei (%),[2],84.08% and 93.38%
same,Population Healthy Nuclei (%),[2],3.91% and 2.86%
same,Population Hoechst High Intensity Objects (%),[2],21.42% and 7.86%
same,Population Membrane Permeable-Phenotype (%),[2],0%
same,Population Mitochondria Different-Phenotype (%),[2],0%
same,Population Mitotic Cells (%),[2],70.79% and 43.28%
same,Population Normal (%),[2],78.58% and 92.14%
same,Population Pyknosed Nuclei (%),[2],12.01% and 3.76%
same,Population Tubulin-Different-Phenotype (%),[2],0%
same,Total Cell Count,[2],943 and 1934
same,Population Apoptotic (%),[3],59.35% and 52.46%
same,Population Fragmented Nuclei (%),[3],10.75% and 5.21%
same,Population Healthy Nuclei (%),[3],23.12% and 8.06%
same,Population Hoechst High Intensity Objects (%),[3],4.62% and 0%
same,Population Membrane Permeable-Phenotype (%),[3],6.98% and 5.88%
same,Population Mitochondria Different-Phenotype (%),[3],4.65% and 0%
same,Population Mitotic Cells (%),[3],40.65% and 47.54%
same,Population Normal (%),[3],95.38% and 100%
same,Population Pyknosed Nuclei (%),[3],66.13% and 86.73%
same,Population Tubulin-Different-Phenotype (%),[3],16.28% and 11.76%
same,Total Cell Count,[3],195 and 211
same,Population Apoptotic (%),[4],30% and 40.21%
same,Population Fragmented Nuclei (%),[4],85.18% and 91.28%
same,Population Healthy Nuclei (%),[4],4.04% and 1.95%
same,Population Hoechst High Intensity Objects (%),[4],21.4% and 9.41%
same,Population Membrane Permeable-Phenotype (%),[4],3.33% and 0%
same,Population Mitochondria Different-Phenotype (%),[4],0%
same,Population Mitotic Cells (%),[4],70% and 59.79%
same,Population Normal (%),[4],78.6% and 90.59%
same,Population Pyknosed Nuclei (%),[4],10.78% and 6.76%
same,Population Tubulin-Different-Phenotype (%),[4],0% and 3.57%
same,Total Cell Count,[4],944 and 1583
same,Population Apoptotic (%),[5],47.65% and 48.67%
same,Population Fragmented Nuclei (%),[5],14.23% and 10.83%
same,Population Healthy Nuclei (%),[5],14.64% and 17.2%
same,Population Hoechst High Intensity Objects (%),[5],2.85% and 0.63%
same,Population Membrane Permeable-Phenotype (%),[5],0% and 3.7%
same,Population Mitochondria Different-Phenotype (%),[5],40% and 33.33%
same,Population Mitotic Cells (%),[5],52.35% and 51.33%
same,Population Normal (%),[5],97.15% and 99.37%
same,Population Pyknosed Nuclei (%),[5],71.13% and 71.97%
same,Population Tubulin-Different-Phenotype (%),[5],25.71% and 48.15%
same,Total Cell Count,[5],246 and 158
same,Population Apoptotic (%),[6],35.64% and 60.49%
same,Population Fragmented Nuclei (%),[6],84.47% and 93.33%
same,Population Healthy Nuclei (%),[6],3.18% and 1.42%
same,Population Hoechst High Intensity Objects (%),[6],23.26% and 9.23%
same,Population Membrane Permeable-Phenotype (%),[6],0%
same,Population Mitochondria Different-Phenotype (%),[6],0%
same,Population Mitotic Cells (%),[6],64.36% and 39.51%
same,Population Normal (%),[6],76.74% and 90.77%
same,Population Pyknosed Nuclei (%),[6],12.35% and 5.25%
same,Population Tubulin-Different-Phenotype (%),[6],0%
same,Total Cell Count,[6],1066 and 1701
